Measured values from ChEMBL document CHEMBL5058577, “EUbOPEN Chemogenomics Library 2 (Multiplex)” (2022).

Test system: U2OS
Experiment: Multiplex assay against U2OS
Type: toxicity, cell-based
Conditions: human
How it was run: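 Live cells were stained at seeding with Hoechst33342, BioTracker Green Microtubule Cytoskeleton Dye, MitoTracker Red and Annexin V Alexa Fluor 680, then imaged on a CQ1 microscope at 37°C and 5% CO2 after compound addition. CellPathfinder machine-learning gating split cells into Hoechst high-intensity objects or normal cells. Normal cells were split into healthy, pyknosed or fragmented nuclei, and pyknosed cells into mitotic or apoptotic. Tubulin, mitochondrial-mass and membrane-permeability phenotypes are per cents of healthy-nucleus cells.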

[1] = 12 h, 1 µM, compound concentration 1 uM, replicate 1
[2] = 12 h, 1 µM, compound concentration 1 uM, replicate 2
[3] = 12 h, 10 µM, compound concentration 10 uM, replicate 1
[4] = 12 h, 10 µM, compound concentration 10 uM, replicate 2
[5] = 24 h, 1 µM, compound concentration 1 uM, replicate 1
[6] = 24 h, 1 µM, compound concentration 1 uM, replicate 2
[7] = 24 h, 10 µM, compound concentration 10 uM, replicate 1
[8] = 24 h, 10 µM, compound concentration 10 uM, replicate 2
[9] = 48 h, 1 µM, compound concentration 1 uM, replicate 1
[10] = 48 h, 1 µM, compound concentration 1 uM, replicate 2
[11] = 48 h, 10 µM, compound concentration 10 uM, replicate 1
[12] = 48 h, 10 µM, compound concentration 10 uM, replicate 2

With `CCCCCC(O)/C=C/[C@H]1C(=O)CC(O)C1C/C=C\CCCC(=O)O` (stereo partly specified) the “Population Apoptotic (%)” value [1] was 60%, the “Population Fragmented Nuclei (%)” value [1] was 28% and the “Population Healthy Nuclei (%)” value [1] was 59%. For the same compound, the “Population Hoechst High Intensity Objects (%)” value [1] was 1%, the “Population Membrane Permeable-Phenotype (%)” value [1] was 5% and the “Population Mitochondria Different-Phenotype (%)” value [1] was 4%. The “Population Mitotic Cells (%)” value [1] was 40%, the “Population Normal (%)” value [1] was 98% and the “Population Pyknosed Nuclei (%)” value [1] was 12%. For the same compound, the “Population Tubulin-Different-Phenotype (%)” value [1] was 4%, the “Total Cell Count” value [1] was 203 and the “Population Apoptotic (%)” value [2] was 88%. The “Population Fragmented Nuclei (%)” value [2] was 15%, the “Population Healthy Nuclei (%)” value [2] was 76% and the “Population Hoechst High Intensity Objects (%)” value [2] was 0%. For the same compound, the “Population Membrane Permeable-Phenotype (%)” value [2] was 8%, the “Population Mitochondria Different-Phenotype (%)” value [2] was 6% and the “Population Mitotic Cells (%)” value [2] was 11%. The “Population Normal (%)” value [2] was 99%, the “Population Pyknosed Nuclei (%)” value [2] was 8% and the “Population Tubulin-Different-Phenotype (%)” value [2] was 8%. For the same compound, the “Total Cell Count” value [2] was 113, the “Population Apoptotic (%)” value [3] was 71% and the “Population Fragmented Nuclei (%)” value [3] was 23%. The “Population Healthy Nuclei (%)” value [3] was 69%, the “Population Hoechst High Intensity Objects (%)” value [3] was 2% and the “Population Membrane Permeable-Phenotype (%)” value [3] was 8%. The “Population Mitochondria Different-Phenotype (%)” value [3] was 3%, the “Population Mitotic Cells (%)” value [3] was 28% and the “Population Normal (%)” value [3] was 97%. For the same compound, the “Population Pyknosed Nuclei (%)” value [3] was 7%, the “Population Tubulin-Different-Phenotype (%)” value [3] was 5% and the “Total Cell Count” value [3] was 190. For the same compound, the “Population Apoptotic (%)” value [4] was 66%, the “Population Fragmented Nuclei (%)” value [4] was 16% and the “Population Healthy Nuclei (%)” value [4] was 73%. For the same compound, the “Population Membrane Permeable-Phenotype (%)” value [4] was 10%, the “Population Mitochondria Different-Phenotype (%)” value [4] was 2% and the “Population Mitotic Cells (%)” value [4] was 33%. The “Population Pyknosed Nuclei (%)” value [4] was 9%, the “Population Tubulin-Different-Phenotype (%)” value [4] was 4% and the “Total Cell Count” value [4] was 94. The “Population Apoptotic (%)” value [5] was 86%, the “Population Fragmented Nuclei (%)” value [5] was 27% and the “Population Healthy Nuclei (%)” value [5] was 63%. The “Population Hoechst High Intensity Objects (%)” value [5] was 2%, the “Population Membrane Permeable-Phenotype (%)” value [5] was 3% and the “Population Mitochondria Different-Phenotype (%)” value [5] was 0%. The “Population Mitotic Cells (%)” value [5] was 13%, the “Population Normal (%)” value [5] was 98% and the “Population Pyknosed Nuclei (%)” value [5] was 8%. For the same compound, the “Population Tubulin-Different-Phenotype (%)” value [5] was 1%, the “Total Cell Count” value [5] was 250 and the “Population Apoptotic (%)” value [6] was 90%. The “Population Fragmented Nuclei (%)” value [6] was 16%, the “Population Healthy Nuclei (%)” value [6] was 74% and the “Population Hoechst High Intensity Objects (%)” value [6] was 0%. The “Population Membrane Permeable-Phenotype (%)” value [6] was 5%, the “Population Mitochondria Different-Phenotype (%)” value [6] was 7% and the “Population Mitotic Cells (%)” value [6] was 9%. The “Population Normal (%)” value [6] was 99%, the “Population Tubulin-Different-Phenotype (%)” value [6] was 4% and the “Total Cell Count” value [6] was 131. The “Population Apoptotic (%)” value [7] was 100%, the “Population Fragmented Nuclei (%)” value [7] was 23% and the “Population Healthy Nuclei (%)” value [7] was 66%. The “Population Hoechst High Intensity Objects (%)” value [7] was 1%, the “Population Membrane Permeable-Phenotype (%)” value [7] was 6% and the “Population Mitochondria Different-Phenotype (%)” value [7] was 4%. For the same compound, the “Population Mitotic Cells (%)” value [7] was 0%, the “Population Normal (%)” value [7] was 98% and the “Population Pyknosed Nuclei (%)” value [7] was 9%. The “Population Tubulin-Different-Phenotype (%)” value [7] was 4%, the “Total Cell Count” value [7] was 216 and the “Population Apoptotic (%)” value [8] was 90%. The “Population Fragmented Nuclei (%)” value [8] was 16%, the “Population Healthy Nuclei (%)” value [8] was 74% and the “Population Hoechst High Intensity Objects (%)” value [8] was 2%. The “Population Membrane Permeable-Phenotype (%)” value [8] was 5%, the “Population Mitochondria Different-Phenotype (%)” value [8] was 1% and the “Population Mitotic Cells (%)” value [8] was 10%. For the same compound, the “Population Normal (%)” value [8] was 97%, the “Population Pyknosed Nuclei (%)” value [8] was 8% and the “Population Tubulin-Different-Phenotype (%)” value [8] was 2%. The “Total Cell Count” value [8] was 118, the “Population Apoptotic (%)” value [9] was 89% and the “Population Fragmented Nuclei (%)” value [9] was 19%. The “Population Healthy Nuclei (%)” value [9] was 71%, the “Population Hoechst High Intensity Objects (%)” value [9] was 2% and the “Population Membrane Permeable-Phenotype (%)” value [9] was 4%. For the same compound, the “Population Mitochondria Different-Phenotype (%)” value [9] was 3%, the “Population Mitotic Cells (%)” value [9] was 10% and the “Population Normal (%)” value [9] was 97%. For the same compound, the “Population Pyknosed Nuclei (%)” value [9] was 8%, the “Population Tubulin-Different-Phenotype (%)” value [9] was 2% and the “Total Cell Count” value [9] was 334. For the same compound, the “Population Apoptotic (%)” value [10] was 100%, the “Population Fragmented Nuclei (%)” value [10] was 13% and the “Population Healthy Nuclei (%)” value [10] was 79%. The “Population Membrane Permeable-Phenotype (%)” value [10] was 5%, the “Population Mitochondria Different-Phenotype (%)” value [10] was 4% and the “Population Mitotic Cells (%)” value [10] was 0%. The “Population Pyknosed Nuclei (%)” value [10] was 7%, the “Population Tubulin-Different-Phenotype (%)” value [10] was 3% and the “Total Cell Count” value [10] was 189. For the same compound, the “Population Apoptotic (%)” value [11] was 89%, the “Population Fragmented Nuclei (%)” value [11] was 23% and the “Population Healthy Nuclei (%)” value [11] was 67%. For the same compound, the “Population Hoechst High Intensity Objects (%)” value [11] was 3%, the “Population Membrane Permeable-Phenotype (%)” value [11] was 6% and the “Population Mitochondria Different-Phenotype (%)” value [11] was 3%. For the same compound, the “Population Mitotic Cells (%)” value [11] was 10%, the “Population Normal (%)” value [11] was 96% and the “Population Pyknosed Nuclei (%)” value [11] was 9%. For the same compound, the “Population Tubulin-Different-Phenotype (%)” value [11] was 4%, the “Total Cell Count” value [11] was 302 and the “Population Apoptotic (%)” value [12] was 100%. For the same compound, the “Population Fragmented Nuclei (%)” value [12] was 21%, the “Population Healthy Nuclei (%)” value [12] was 70% and the “Population Hoechst High Intensity Objects (%)” value [12] was 2%. The “Population Membrane Permeable-Phenotype (%)” value [12] was 7%, the “Population Mitotic Cells (%)” value [12] was 0% and the “Population Normal (%)” value [12] was 97%. For the same compound, the “Population Pyknosed Nuclei (%)” value [12] was 7%, the “Population Tubulin-Different-Phenotype (%)” value [12] was 3% and the “Total Cell Count” value [12] was 161.
